Assay results published in ChEMBL document CHEMBL4513216, “Probing the Open Global Health Chemical Diversity Library for Multistage-Active Starting Points for Next-Generation Antimalarials” (ACS Infect Dis, 2020).

Experiment: Toxicity liver stage against HepG2, at 10uM
Format: cell-based
Set-up: test concentration 10 uM, cell line HepG2-A16-CD81EGFP
Settings: human, HepG2-A16-CD81EGFP cells; read-out: INHIBITION
How it was run: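 Uninfected HepG2-A16-CD81EGFP cells, 3 × 10^3 per well, 1536-well, plated on prespotted compound at 10 μM final, parasite-free screening media added to match infected plates; puromycin 10 μM positive, DMSO 0.5% negative; run in parallel with 48 h PbLuc assay at 37 °C, 5% CO2; viability by CellTiter-Glo luminescence, normalized to controls.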

Structure (SMILES)	cytotoxicity at 10 µM [%]
CS(=O)(=O)N1CCC(CNC(=O)c2cnccn2)CC1	0.503
Cc1ccc(NC(=O)c2cnc(N3CCN(C)CC3)nc2C)cc1C	-7.8
O=c1[nH]cc(Nc2ccccc2)c(=O)[nH]1	15.6
CC1CCN(c2cc(NC(=O)C3CC3)ncn2)CC1	-8.67
COCCNC(=O)NCc1cc(-c2cccs2)n(C2CCCC2)n1	-10.5
c1cnc(NCc2n[nH]c3c2CCN(Cc2ccncc2)C3)nc1	-3.83
Cc1cnc(N2CCC3(CC2)C(c2ccccc2)CC(=O)N3C)nc1 (stereo not given)	-4.35
CCN1C(=O)CCCC12CCCN(C(=O)c1ccoc1)C2 (stereo not given)	-5.83
CC(C)Nc1ncnc2c1CCNCC2	-1.43
Cc1noc(C2CCC3(CCN(C(=O)c4cnn(C)c4)CC3)O2)n1 (stereo not given)	8.77
CCS(=O)(=O)N1CCC2(CC(=O)N(c3cncnc3)C2)C1 (stereo not given)	-0.298
COC[C@H]1CNC(=O)[C@@H]2CCN(Cc3cccc(C)n3)CC[C@H]12	16.7
Cc1nnc(N2C[C@H](OCCCn3cccn3)[C@H]3OCCC[C@H]32)s1	13.8
Cc1occc1C(=O)N1C[C@@H]2CCCO[C@@H]2[C@H](N(C)Cc2ccco2)C1	6.67
Cn1cc(C[C@H]2[C@@H](O)CCN2C(=O)C2CCC2)cn1	-7.44
CSc1nc2cc(C)n(CC(=O)NC(C)C)c2c(=O)n1CC(C)C	-4.1
Cc1cnc(N2C(=O)CSC2c2cccs2)s1 (stereo not given)	0.847
Cc1nn(C)c2c(N3CCN(C(=O)C4CCCCC4)CC3)ncnc12	12.3
Cc1cc(C)n(CCNc2ncnc3c2NC(=O)CN3)n1	6.61
CN1CCCC1c1ccc(N2CCOCC2)cn1 (stereo not given)	-2.21
CC(C)c1nccn1-c1cncc(C2CCCN(C3CCCCC3)C2)n1 (stereo not given)	-9.97
CN1CCN(Cc2cscn2)CC(C(=O)N(C)C)C1 (stereo not given)	-5.61

Structure (SMILES)	cytotoxicity at 10 µM [%]
COc1ccc(Cc2cccc(C3CCN(C)CC3)n2)cc1	0.153
CC(C)C(C(N)=O)c1cccc(Cl)c1 (stereo not given)	3.82
CCOc1cccc(NC(=O)c2cc(C)on2)n1	-2.14
CCN(C)C(=O)c1cccc(C(=O)N(C)Cc2cccc(O)c2)c1	11.7
c1ccc2c(c1)OCCC2NCc1ccc(N2CCOCC2)cc1 (stereo not given)	-13.7
CCC1CN(C)c2ccccc2CN1C(=O)CCn1cncn1 (stereo not given)	-1.87
O=C(NCC(O)Cc1ccccc1)c1ccc2[nH]c(=O)[nH]c2c1 (stereo not given)	4.14
Cc1cc(C)nc(NC2CCN(CCOC(C)C)CC2)n1	-10.8
CCN1CCN2CCCN(S(=O)(=O)c3ccc(C)cc3C)C2C1=O (stereo not given)	0.515
N#CCCN(Cc1ccco1)C(=O)CCCNC(=O)c1ccccc1	8.15
COc1ccc2c(c1)NC(=O)C2OC(=O)CC(C)(C)C (stereo not given)	2.41
Cn1cc(N2CCCC(Nc3ccc4c(c3)CCCO4)C2=O)cn1 (stereo not given)	-6.79
COC(=O)CCN(CC1CCOC1)C1CC1 (stereo not given)	-9.66
Cn1ccnc1COc1ccc(NC(=O)C2CCCO2)cc1 (stereo not given)	-14.9
CN(Cc1cccs1)C(=O)c1ccc(N2CCOCC2)c(F)c1	-5.56
NC(=O)C1CCCN1Cc1cccc(NC(=O)c2ccc(Cl)cc2F)c1 (stereo not given)	18.6
O=C(C(CNCc1ccco1)c1ccccc1)N1CCOCC1 (stereo not given)	-2.1
N#Cc1cccc(OCCN2CCCC2C(=O)Nc2nccs2)c1 (stereo not given)	2.94
CCNC(=O)NC(=O)CNC1(c2noc(C)n2)CCCC1	20.6
Cc1nc(N2CCN(C(=O)NCc3cscn3)CC2)sc1C	-11.3
CC(C)(C)c1nnc(CN(Cc2cccs2)CC2CCCO2)o1 (stereo not given)	15.8
Oc1ccc(N(CCc2ccccc2)CCn2cncn2)cc1	4.21

Structure (SMILES)	cytotoxicity at 10 µM [%]
COCCCNS(=O)(=O)c1cc(Br)sc1C	-6.14
CN(C(=O)CN1CCCc2cc(F)cc(F)c21)c1ccccc1	14.2
CN(Cc1ccc([S+](C)[O-])cc1)c1ccc(Br)cn1 (stereo not given)	11.8
CC(C)N(Cc1ccc(C#N)cc1)C(=O)Nc1ccncc1	3.9
COCCc1noc(CN(C)c2nccc(C)n2)n1	9.34
CS(=O)(=O)N1CCO[C@@H]2CN(C(=O)N3CCCC3)CC[C@@H]2C1	-101
Cc1ccc(CNCC2Cn3nncc3CO2)o1 (stereo not given)	-113
Cc1cc(C(=O)N2CCc3ncc(CN4CCCCC4)n3CC2)no1	-100
Cc1nc(CN2C(=O)CC[C@@H]3[C@H]2CCN3C(=O)C2CCOCC2)cs1	-81.3
CCOCC(=O)N1CC[C@@H]2O[C@@H](C)C[C@H]2C1	-69.2
CCN(Cc1nccn1C)C(=O)c1ccc(NCc2ccc(C)o2)nc1	9.78
O=C(CCC1CCN(C(=O)c2csnn2)CC1)NCc1cccc(Cl)c1	-4.55
CC(C)N1CCC(C(=O)N2CCN(c3cccc(C(=O)O)c3)CC2)CC1	6.4
CC(NC(=O)C1CCN(C(=O)C2CC2)CC1)c1nncn1C(C)C (stereo not given)	1.33
CCOCCn1nc(C)cc1C(=O)N1CC[C@](O)(CC)[C@H](O)C1	-3
CCn1ccnc1C1CCCN(c2nccc3ccccc23)C1 (stereo not given)	-2.74
Cc1c(C(C)NC2CSCCSC2)cnn1-c1ccc(F)cc1F (stereo not given)	-11.1
Cc1nc(-c2cccc(N3CCC(N4CCCC(C#N)C4)CC3)c2)cs1 (stereo not given)	6.22
CC(C)CN(Cc1ccc(O)c(C(=O)O)c1)Cc1ccccn1	8.5
CCC(OC)C(=O)NCc1cc2n(n1)CCCN(C1CCCCC1)C2 (stereo not given)	5.3
CSCCC(=O)N1CCC(c2nccn2CCN(C)C)CC1	-4.17
CSc1ccc(C(C(=O)O)N2CCC(C(=O)N3CCCC3)CC2)cc1 (stereo not given)	-3.45

Structure (SMILES)	cytotoxicity at 10 µM [%]
Cc1cccnc1NCCNc1cc(C(C)C)nc2ccnn12	-5.29
CCn1ccnc1C1CCN(Cc2c(F)cccc2F)CC1	-6.82
O=C(c1cc(Cn2ccc3ccccc32)[nH]n1)N1CCC[C@H]1CO	-1.99
CCn1c(Cn2cncn2)nnc1C1CCN(CCN)CC1	-0.111
CSc1ccc(CN(CCO)Cc2nccn2C)cc1	4.98
CN(C)C[C@@H]1CN(C(=O)c2cc(-c3ccccc3)n[nH]2)C[C@@H]1CO	-19.9
CCC(C)N(Cc1sccc1C)C(=O)c1cc(N)ccn1 (stereo not given)	9.8
O=C1NCC2(CCCN(Cc3ccc(Cl)s3)C2)Oc2ccccc21 (stereo not given)	8.69
CO[C@@H]1CC[C@@H](N(C)C(=O)COc2ccc(F)cc2)[C@H]1O	8.47
Cc1ccc(C(=O)NS(=O)(=O)c2ccccc2Br)c(=O)[nH]1	-0.704
Cc1nc(C2CCCN2CC(=O)NCCc2ccc(Cl)cc2)no1 (stereo not given)	8.52
Cc1cc(CNC(=O)N(Cc2ccc(F)cc2F)C2CC2)no1	-18.5
COc1ccc2cc(C(=O)N3CCCC(n4ccnc4C)C3)[nH]c2c1 (stereo not given)	-9.74
CCN1CCN(C2CCN(Cc3nc(C)c(C)o3)CC2)C1=O	-9.92
Cc1nc(CN2CCCC(NCCOc3ccccc3C#N)C2)no1 (stereo not given)	-1.13
O=C(NCCNC(=O)c1scnc1Cl)c1ccccc1Cl	-0.524
O=C(NCCc1coc(-c2ccccc2)n1)NC1CC1	-18.5
CNS(=O)(=O)Cc1ccc(CNc2cncc(-n3cccn3)n2)cc1	-4.66
CN(Cc1ccsc1)C(=O)c1cccc(NS(C)(=O)=O)c1	-5.72
CC(NC(=O)NCCCN(C)C)c1ccc2c(c1)CCC(=O)N2 (stereo not given)	-8.03
Cn1cnc2c1CCN(Cc1noc(-c3ccccc3)n1)C2	-1.96
O=C(O)c1cc(S(=O)(=O)Nc2cc(F)ccc2F)cc2c1OCCO2	-7.42

Structure (SMILES)	cytotoxicity at 10 µM [%]
CS(=O)(=O)CCC(=O)Nc1cnn(-c2ccccc2Cl)c1	-6.66
Cc1nn(CC(C)C)c(N(C)C)c1CNCc1cccnc1N(C)C	-7.71
Cc1ncsc1C(=O)NC1CCN(Cc2cccnc2)CC1	-7.49
CC(C)c1cc(NC(=O)CN2CCc3c(nc(C(C)C)n3C)C2)on1	-12.3
Cc1ccc(C)c(CSc2nnc(C(N)Cc3ccccc3)o2)c1 (stereo not given)	-0.431
Cc1ccc(CN2Cc3ccccc3OC3(CCC(CO)CC3)C2)o1 (stereo not given)	-13.7
COCCNC(=O)[C@H]1CN(Cc2cccs2)C[C@H]2OCC[C@@H]12	4
CCN(C)c1ncnc2c1CCN(S(=O)(=O)c1ccccc1)CC2	-106
c1cncc(O[C@@H]2CC[C@H]3[C@H]2OCCN3C2CCCC2)c1	1.76
CN(C)Cc1cnc2n1CCN(C(=O)NC1CCCC1)CC2	-3.77
CNC(=O)CN1CCOCC2(CN(CCC(F)(F)F)CCO2)C1 (stereo not given)	3.59
CN(Cc1cn2c(n1)CN(Cc1nccs1)CC2)Cc1ccco1	-77.2
OCCOCc1nnn2c1CN(c1ncccn1)CCC2	-10.5
CN(C)C(=O)N[C@H]1CN(C2CCOCC2)[C@@H]2CCCO[C@H]12	-1.86
c1ccc(NC[C@@H]2CCC[C@@H]3CN(Cc4cc[nH]n4)C[C@@H]32)nc1	-111
Cc1noc([C@H]2C[C@H]3OCC[C@H]3N(Cc3cccs3)C2)n1	-96.3
COCCN1C[C@@H]2[C@@H](OC)CCN(Cc3ccncc3)[C@@H]2C1	5.16
CC(C)=CCN1C(=O)[C@@H]2CC[C@H]1CN(C(=O)CCc1n[nH]c(C)c1C)C2	5.54
NC(=O)c1cccnc1N1C[C@H]2CC[C@@H](C1)N(Cc1ccccn1)C2=O	7.94
CC(C)=CCN1C[C@@H]2CC[C@H]1CN(S(=O)(=O)c1cccnc1)C2	3.26
CC(C)NC(=O)N1C[C@@H]2C[C@H](C(=O)N3CCCC3)[C@H](C1)O2	-101
CN(C)S(=O)(=O)N1C[C@@H]2C[C@H](C(=O)Nc3cccnc3)[C@H](C1)O2	-71.7
